The subject of experiment [1] is MDA-MB-453. Description: Cytotoxicity against human MDA-MB-453 cells assessed as cell viability after 72 hrs by MTT assay. Type of experiment: functional, cell-based. To be noted: MDA-MB-453, 72 h. (In general: Tetrazolium assays rely on reduction of a dye to a coloured formazan, in cell work by metabolically active cells.)
In experiment [2] the target is Serine/threonine-protein kinase PAK 1 (Homo sapiens, UniProt Q13153). Description: Inhibition of human PAK1. The method, boiled down:
(§1)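 Recombinant human protein kinases screened through the Eurofins KinaseProfiler service. IC50 values are means of two independent experiments.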

Experiment [3] has as its target Proto-oncogene tyrosine-protein kinase Src (Homo sapiens, UniProt P12931).
The target of experiment [4] is Phosphatidylinositol 4,5-bisphosphate 3-kinase catalytic subunit alpha isoform (Homo sapiens, UniProt P42336). Kind of experiment: Inhibition of human PI3Kalpha. Summed up: as §1
Chain of Phosphatidylinositol 4,5-bisphosphate 3-kinase catalytic subunit alpha isoform (P42336 whole entry, canonical isoform): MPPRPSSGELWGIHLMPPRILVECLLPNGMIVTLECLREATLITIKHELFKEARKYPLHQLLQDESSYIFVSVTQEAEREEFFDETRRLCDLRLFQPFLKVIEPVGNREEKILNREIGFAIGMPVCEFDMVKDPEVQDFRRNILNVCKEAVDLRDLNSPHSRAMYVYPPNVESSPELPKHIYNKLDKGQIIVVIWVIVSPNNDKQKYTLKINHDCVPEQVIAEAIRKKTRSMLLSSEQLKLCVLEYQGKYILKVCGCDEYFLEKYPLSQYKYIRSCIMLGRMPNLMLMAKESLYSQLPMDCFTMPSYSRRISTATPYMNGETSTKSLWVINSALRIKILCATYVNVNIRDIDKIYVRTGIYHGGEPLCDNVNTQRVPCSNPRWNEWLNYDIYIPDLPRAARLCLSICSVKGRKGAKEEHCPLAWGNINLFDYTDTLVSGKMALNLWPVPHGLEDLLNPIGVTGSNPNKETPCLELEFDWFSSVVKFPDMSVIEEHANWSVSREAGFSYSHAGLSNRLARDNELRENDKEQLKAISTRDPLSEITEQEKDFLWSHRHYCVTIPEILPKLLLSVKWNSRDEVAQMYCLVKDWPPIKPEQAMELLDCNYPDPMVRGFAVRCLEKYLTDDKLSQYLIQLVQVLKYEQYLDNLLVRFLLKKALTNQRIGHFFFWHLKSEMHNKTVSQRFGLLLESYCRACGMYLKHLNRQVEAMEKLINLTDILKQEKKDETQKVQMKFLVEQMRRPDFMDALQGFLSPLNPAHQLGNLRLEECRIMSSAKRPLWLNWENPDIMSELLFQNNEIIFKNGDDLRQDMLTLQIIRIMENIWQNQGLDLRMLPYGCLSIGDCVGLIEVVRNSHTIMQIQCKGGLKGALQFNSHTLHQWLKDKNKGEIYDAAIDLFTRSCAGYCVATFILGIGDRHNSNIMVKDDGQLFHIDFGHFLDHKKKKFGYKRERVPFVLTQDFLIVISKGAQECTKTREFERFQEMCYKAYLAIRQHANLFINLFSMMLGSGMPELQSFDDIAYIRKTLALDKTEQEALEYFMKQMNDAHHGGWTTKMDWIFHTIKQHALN
Experiment [5] has as its system MDA-MB-231. Description: Antitumor activity against human MDA-MB-231 cells xenografted in SCID mouse assessed as tumor growth inhibition at 30 mg/kg/day, po qd administered for 18 days measured every 3 days during compound dosing relative to vehicle-treated control. Type of experiment: functional. Particulars: read-out: TGI. The method, boiled down: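 SCID mice (5–6 weeks) given subcutaneous injections of 5 ×10^6 MDA-MB-231 cells; at 150–200 mm3 tumors, randomized into 6 groups of 6; oral daily dosing (vehicle 25% PEG400 + 5% DMSO in sterile water), paclitaxel 10 mg/kg/week by tail vein; tumors measured every 3 days, volume = ab²/2; side effects monitored daily.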

For experiment [6], the target named is Mitogen-activated protein kinase 1 (Homo sapiens, UniProt P28482). Kind of experiment: Inhibition of human MAPK1. The method, boiled down:
as §1

Experiment [7] relates to MDA-MB-231. Kind of experiment: cells. Particulars: Homo sapiens, MDA-MB-231, 72 h.
The test system of experiment [8] is MDA-MB-231. Description: Induction of apoptosis in human MDA-MB-231 cells assessed as viable cells at 0.03 uM after 48 hrs by annexin V-FITC/propidium iodide staining-based flow cytometric analysis (reference value: 94.4%). Type of experiment: functional. Particulars: MDA-MB-231, 48 h, read-out: Activity. Summed up: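 MDA-MB-231 cells (ATCC; medium with 10% FBS, 37 °C, 5% CO2) plated at 2 × 10^5 per six-well well and treated with a range of concentrations for 24 and 48 h at 37 °C. Cells harvested, washed with ice-cold PBS, stained with annexin V-FITC apoptosis detection kit and analysed by flow cytometry.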
(Flow cytometry measures light scatter and fluorescence of single cells or particles in a stream.)

Experiment [9] concerns Ramos. Kind of experiment: Cytotoxicity against human Ramos cells assessed as cell viability after 72 hrs by MTT assay. Type of experiment: functional, cell-based.
Experiment [10] concerns MDA-MB-231. Kind of experiment: Induction of apoptosis in human MDA-MB-231 cells assessed as early apoptotic cells at 0.3 uM after 24 hrs by annexin V-FITC/propidium iodide staining-based flow cytometric analysis (reference value: 1.58%). Type of experiment: functional.
Experiment [11] concerns MDA-MB-231. Kind of experiment: Induction of apoptosis in human MDA-MB-231 cells assessed as early apoptotic cells at 0.03 uM after 48 hrs by annexin V-FITC/propidium iodide staining-based flow cytometric analysis (reference value: […]). Type of experiment: functional.

Chain of Mitogen-activated protein kinase 1 (P28482 whole entry): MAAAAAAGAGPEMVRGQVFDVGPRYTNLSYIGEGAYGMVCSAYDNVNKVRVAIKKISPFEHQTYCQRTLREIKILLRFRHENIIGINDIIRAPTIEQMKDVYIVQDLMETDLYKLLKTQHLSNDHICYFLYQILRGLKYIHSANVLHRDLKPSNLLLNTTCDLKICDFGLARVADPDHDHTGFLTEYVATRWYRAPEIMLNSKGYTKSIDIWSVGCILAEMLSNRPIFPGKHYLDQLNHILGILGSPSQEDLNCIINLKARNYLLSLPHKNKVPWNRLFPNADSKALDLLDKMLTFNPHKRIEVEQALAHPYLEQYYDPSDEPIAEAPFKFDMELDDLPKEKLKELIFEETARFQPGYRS
Chain of Proto-oncogene tyrosine-protein kinase Src (P12931 2-536 limits assumed): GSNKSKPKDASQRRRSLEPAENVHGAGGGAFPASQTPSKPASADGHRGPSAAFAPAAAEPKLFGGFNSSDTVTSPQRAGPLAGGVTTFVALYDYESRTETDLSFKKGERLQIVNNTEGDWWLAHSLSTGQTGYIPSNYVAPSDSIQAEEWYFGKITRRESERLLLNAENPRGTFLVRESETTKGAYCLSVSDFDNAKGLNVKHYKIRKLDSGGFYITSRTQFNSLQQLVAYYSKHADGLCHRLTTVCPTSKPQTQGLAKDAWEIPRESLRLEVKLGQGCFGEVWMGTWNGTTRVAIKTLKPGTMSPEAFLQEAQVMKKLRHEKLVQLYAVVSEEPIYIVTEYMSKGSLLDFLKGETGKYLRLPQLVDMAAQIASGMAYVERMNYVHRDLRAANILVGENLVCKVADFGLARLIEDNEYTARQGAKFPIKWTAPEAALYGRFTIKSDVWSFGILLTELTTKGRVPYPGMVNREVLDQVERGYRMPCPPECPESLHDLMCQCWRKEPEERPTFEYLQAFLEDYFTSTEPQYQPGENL
Chain of Serine/threonine-protein kinase PAK 1 (Q13153 whole entry): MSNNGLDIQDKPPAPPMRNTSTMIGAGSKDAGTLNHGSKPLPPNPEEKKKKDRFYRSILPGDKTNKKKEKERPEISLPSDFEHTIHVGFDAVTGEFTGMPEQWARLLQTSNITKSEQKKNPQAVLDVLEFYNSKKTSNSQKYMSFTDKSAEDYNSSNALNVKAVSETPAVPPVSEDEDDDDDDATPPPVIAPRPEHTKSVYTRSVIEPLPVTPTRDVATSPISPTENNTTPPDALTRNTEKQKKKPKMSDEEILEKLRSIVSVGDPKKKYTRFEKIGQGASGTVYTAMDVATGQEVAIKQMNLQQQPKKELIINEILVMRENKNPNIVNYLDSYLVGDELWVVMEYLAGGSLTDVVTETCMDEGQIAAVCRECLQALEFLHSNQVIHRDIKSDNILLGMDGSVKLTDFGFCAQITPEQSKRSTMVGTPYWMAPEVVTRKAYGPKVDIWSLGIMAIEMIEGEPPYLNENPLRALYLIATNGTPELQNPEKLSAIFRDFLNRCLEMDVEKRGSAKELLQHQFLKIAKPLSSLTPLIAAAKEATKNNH

`CCn1nc(C#Cc2cc(C(=O)Nc3ccc(CN4CCN(C)CC4)c(C(F)(F)F)c3)ccc2C)c2c(N)ncnc21`: the IC50 is 325 nM in experiment [1]; over 10000 nM in [2]; 0.9 nM in [3]; over 10000 nM in [4]; over 10000 nM in experiment [6]; 11 nM in experiment [7]. Also, the half-maximal inhibitory concentration (IC50) in experiment [9] came to 10000 nM. Further, in experiment [5], the inhibition in vivo at 30 mg/kg/day was over 100%. Further, in [8], the viability at 0.03 µM was 90.5%. For the same compound, the values for the Activity in experiment [10] and in [11] were 6.51% and 3.23%, respectively.

In general, IC50 refers to the concentration needed to halve the response being measured.

The record behind these values is ChEMBL document CHEMBL3425429.
